The structures appear in SMILES notation.

The target of series [1] is T1, Mitogen-activated protein kinase 14 (Homo sapiens, UniProt Q16539). As to the kind of experiment: Inhibition of p38alpha MAPK (unknown origin) assessed as target residence time using ATF2 as substrate preincubated for 1 hr followed by jump dilution in presence of substrate and measured every 3 mins for 4 hrs by TR-FRET assay. A general note: Time-resolved FRET reads energy transfer from a long-lived donor to a nearby acceptor.

The target of series [2] is T1, Mitogen-activated protein kinase 14. As to the kind of experiment: Inhibition of p38alpha MAPK in human whole blood assessed as reduction in LPS-induced TNFalpha production preincubated for 2.5 hrs followed by LPS stimulation by ELISA. The series is classed as tissue-based. (An ELISA detects its analyte on a solid surface through an enzyme-linked reagent.)
For series [3] the target is unchanged. Briefly: Inhibition of recombinant human full-length N-terminal GST-tagged p38alpha MAPK expressed in baculovirus infected Sf9 insect cells using p38 peptide as substrate preincubated for 15 mins followed by substrate addition and measured after 60 mins by ADP-glo assay. In general terms: In ADP-Glo the light output rises with the ADP produced.
Series [4] has the same target. Briefly: Inhibition of NanoBRET kinase tracer K4 binding to full-length human C-terminal NanoLuc-tagged p38alpha MAPK expressed in HEK293T cells incubated for 2 hrs by NanoBRET NanoGlo substrate based NanoBRET assay. The series is classed as cell-based, HEK-293T. The method in brief: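 Cellular reporter-displacement NanoBRET format, run in intact cells where the competing substrate ATP is present at cellular concentrations. The result is reported as an IC50.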

Series [5] in a line: Drug metabolism in human liver microsomes assessed as oxidation at 100 uM measured after 180 mins in presence of NADPH generating system by LC-MS/MS analysis. The series is classed as ADME, Microsome. The following applies: 3 h.
Series [6] is described as follows: Stability of the compound in human liver microsomes at 100 uM measured after 180 mins in presence of NADPH generating system by LC-MS/MS analysis. The series is classed as ADME, Microsome. The following applies: 3 h.

T1 sequence (Q16539 whole entry): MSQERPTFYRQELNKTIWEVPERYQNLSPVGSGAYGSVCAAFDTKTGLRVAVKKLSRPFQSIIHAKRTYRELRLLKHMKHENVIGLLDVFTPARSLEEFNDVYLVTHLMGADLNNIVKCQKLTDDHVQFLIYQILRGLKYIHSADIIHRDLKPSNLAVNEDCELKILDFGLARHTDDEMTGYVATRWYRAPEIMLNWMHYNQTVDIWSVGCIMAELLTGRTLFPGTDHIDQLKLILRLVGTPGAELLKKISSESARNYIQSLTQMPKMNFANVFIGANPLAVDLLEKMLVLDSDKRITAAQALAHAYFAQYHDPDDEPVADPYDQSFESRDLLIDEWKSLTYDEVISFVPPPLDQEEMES

As for `O=C1c2ccc(Nc3ccc(F)cc3F)cc2CCc2ccc(OC[C@H](O)CO)cc21`, the TIME in series [1] turned out to be 0.0244 h.
As a reminder, the IC50 is the midpoint of a concentration-inhibition curve. For the compound `O=C(NCCN1CCOCC1)c1ccc2c(c1)C(=O)c1ccc(Nc3ccc(F)c(/C=N/NC(=O)c4ccccc4)c3)cc1CC2`, the IC50 in series [2] stood at 47 nM; in series [3] it was 19.7 nM; in series [4], 6.3 nM. Besides, the Drug metabolism entry in series [5] is recorded as “Metabolite_Notdetected”. Moreover, in series [1], the TIME worked out at 0.231 h. Moreover, the Stability result in series [6] is “Stable”.
For `O=C(NCCN1CCOCC1)c1ccc2c(c1)C(=O)c1ccc(Nc3ccc(F)c(/C=N/NC(=O)c4ccc[se]4)c3)cc1CC2`, the IC50 in series [2] was determined as 490 nM; in series [3], 16 nM; in series [4] it was 30.4 nM. Moreover, in series [1], the TIME amounted to 0.281 h.
For `O=C(NCCN1CCOCC1)c1ccc2c(c1)C(=O)c1ccc(Nc3ccc(F)c(/C=N/NC(=O)c4cccs4)c3)cc1CC2` the same measures were 276 nM, 29.7 nM, 15.5 nM and 0.372 h.
Consider `O=C(NCCN1CCOCC1)c1ccc2c(c1)C(=O)c1ccc(Nc3ccc(F)c(NC(=O)c4ccc[se]4)c3)cc1CC2`, for which the IC50 in series [2] is 101 nM; in series [3], 24.6 nM; in series [4] it was 4.9 nM. Moreover, in series [5], the Drug metabolism entry is “Metabolite_Notdetected”. Besides, the TIME in series [1] is 0.443 h.
On to `O=C(NCCN1CCOCC1)c1ccc2c(c1)C(=O)c1ccc(Nc3ccc(F)c(NC(=O)c4cccs4)c3)cc1CC2`, for which the figures for the IC50 in series [2] and in series [3] were 43 nM and 12 nM, respectively. The TIME in series [1] is 0.207 h.
Turning to `O=C(NCCN1CCOCC1)c1ccc2c(c1)C(=O)c1ccc(Nc3ccc(F)c(NC(=O)c4ccccc4)c3)cc1CC2`, in series [1], the TIME is 0.0511 h.

The values above are taken from ChEMBL document CHEMBL4616669, “Bioisosteric Replacement of Arylamide-Linked Spine Residues with N-Acylhydrazones and Selenophenes as a Design Strategy to Novel Dibenzosuberone Derivatives as Type I 1/2 p38α MAP Kinase Inhibitors” (J Med Chem, 2020).
